The nature of data set [1]: Cmax in rat at 3 mg/kg, po. It counts as ADME, organism-based. Also on record: dose 3 mg/kg, route oral. The conditions noted are these: in vivo. An outline of the steps:
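Rats dosed orally at 3 mg/kg; vehicle DMSO, Tween 80, normal saline; values are the average of three determinations.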

Data set [2] in a line: Drug metabolism in rat liver microsomes assessed as (S)-4-(4-(4,7-diamino-6-methylene-7,8-dihydro-6H-pyrimido[5,4-b]pyrrolizin-5-yl)phenoxy)phenol formation after 3 hrs. It counts as ADME, microsome.
Data set [3] concerns Ramos. The data set can be described thus: Antiproliferative activity against human Ramos cells after 72 hrs by MTT assay. Type of data set: functional, cell-based. An outline of the steps: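 Cells grown in RPMI-1640 with FBS at 37 °C, 5% CO2. Seeded and grown 2 h, then treated with various concentrations in PBS solution, each in triplicate, and cultured a further 72 h. Viability read by MTT. IC50 from the Logit method, given as mean ± SD of three independent determinations.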
For orientation: Tetrazolium dyes change colour on reduction, which living cells bring about.

In data set [4] the target is Receptor tyrosine-protein kinase erbB-4 (Homo sapiens, UniProt Q15303). As to the kind of experiment: Inhibition of recombinant human ErbB4 using Poly(Glu, Tyr) 4:1 as substrate after 1 hr by ELISA. An outline of the steps: (§1)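 Kinase activity was measured by ELISA on wells precoated with 20 µg/mL poly(Glu,Tyr) 4:1. Enzyme was incubated with compound in 50 mM HEPES pH 7.4, 20 mM MgCl2, 0.1 mM MnCl2, 0.2 mM Na3VO4, 1 mM DTT with 5 µM ATP at 37 °C for 1 h. Phosphotyrosine was detected with PY99 antibody, HRP secondary and OPD, read at A492. IC50 is the mean of duplicates.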
Chain of Receptor tyrosine-protein kinase erbB-4 (Q15303 whole entry): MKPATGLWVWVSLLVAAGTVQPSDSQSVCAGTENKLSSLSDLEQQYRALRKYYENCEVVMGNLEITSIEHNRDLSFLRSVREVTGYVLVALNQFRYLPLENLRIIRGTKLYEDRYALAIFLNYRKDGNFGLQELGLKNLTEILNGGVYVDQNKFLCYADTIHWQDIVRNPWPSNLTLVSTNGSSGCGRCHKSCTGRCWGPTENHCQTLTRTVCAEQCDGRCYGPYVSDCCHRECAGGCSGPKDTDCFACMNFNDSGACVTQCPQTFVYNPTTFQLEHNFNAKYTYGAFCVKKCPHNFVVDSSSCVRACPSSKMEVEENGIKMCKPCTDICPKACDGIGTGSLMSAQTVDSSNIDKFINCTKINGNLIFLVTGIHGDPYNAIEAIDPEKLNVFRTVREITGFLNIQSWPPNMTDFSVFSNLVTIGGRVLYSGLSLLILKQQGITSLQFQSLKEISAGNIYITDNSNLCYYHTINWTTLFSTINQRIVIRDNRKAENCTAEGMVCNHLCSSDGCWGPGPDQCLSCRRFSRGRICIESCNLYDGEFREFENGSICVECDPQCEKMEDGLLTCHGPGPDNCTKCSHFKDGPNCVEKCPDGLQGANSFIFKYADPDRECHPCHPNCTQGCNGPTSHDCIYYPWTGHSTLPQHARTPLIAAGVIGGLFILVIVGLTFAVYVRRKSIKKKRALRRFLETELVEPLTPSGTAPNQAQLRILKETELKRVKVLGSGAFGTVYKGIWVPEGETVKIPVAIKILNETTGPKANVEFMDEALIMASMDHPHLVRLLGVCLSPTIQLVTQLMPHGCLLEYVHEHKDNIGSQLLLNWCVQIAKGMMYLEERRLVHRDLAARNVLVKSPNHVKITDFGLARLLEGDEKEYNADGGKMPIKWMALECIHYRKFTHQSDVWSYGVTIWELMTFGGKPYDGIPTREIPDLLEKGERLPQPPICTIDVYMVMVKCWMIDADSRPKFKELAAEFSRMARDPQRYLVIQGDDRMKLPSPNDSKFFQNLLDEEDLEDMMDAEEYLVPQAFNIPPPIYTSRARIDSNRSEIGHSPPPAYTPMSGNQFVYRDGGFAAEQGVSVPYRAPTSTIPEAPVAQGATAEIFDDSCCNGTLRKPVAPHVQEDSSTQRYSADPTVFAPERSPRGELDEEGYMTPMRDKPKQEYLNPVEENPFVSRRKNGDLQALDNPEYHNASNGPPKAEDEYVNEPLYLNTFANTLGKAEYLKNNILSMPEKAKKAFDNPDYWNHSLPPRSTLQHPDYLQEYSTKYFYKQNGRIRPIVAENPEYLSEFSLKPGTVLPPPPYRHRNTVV
(In general: ELISA stands for enzyme-linked immunosorbent assay.)

Data set [5] deals with T1, Tyrosine-protein kinase Tec (Homo sapiens, UniProt P42680).
T1 sequence (P42680 whole entry): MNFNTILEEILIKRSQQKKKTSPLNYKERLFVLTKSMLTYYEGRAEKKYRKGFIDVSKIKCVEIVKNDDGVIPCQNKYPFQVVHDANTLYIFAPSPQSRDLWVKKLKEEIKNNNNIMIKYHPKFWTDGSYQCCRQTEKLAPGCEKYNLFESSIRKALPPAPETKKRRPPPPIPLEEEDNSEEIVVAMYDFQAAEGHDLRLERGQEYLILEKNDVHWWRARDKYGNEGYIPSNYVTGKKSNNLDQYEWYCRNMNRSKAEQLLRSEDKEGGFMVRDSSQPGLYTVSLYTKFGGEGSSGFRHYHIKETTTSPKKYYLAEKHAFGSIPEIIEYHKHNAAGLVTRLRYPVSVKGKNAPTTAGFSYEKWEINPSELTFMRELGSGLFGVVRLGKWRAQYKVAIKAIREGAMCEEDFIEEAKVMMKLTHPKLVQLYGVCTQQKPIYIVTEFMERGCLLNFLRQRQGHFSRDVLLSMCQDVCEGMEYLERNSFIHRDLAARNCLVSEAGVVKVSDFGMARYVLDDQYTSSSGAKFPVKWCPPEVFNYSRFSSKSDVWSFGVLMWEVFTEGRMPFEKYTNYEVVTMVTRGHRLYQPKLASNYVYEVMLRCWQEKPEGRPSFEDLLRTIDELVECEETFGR
As to the kind of experiment: Inhibition of recombinant human TEC using Poly(Glu, Tyr) 4:1 as substrate after 1 hr by ELISA. An outline of the steps:
as §1

For data set [6], the target named is T2, Tyrosine-protein kinase ITK/TSK (Homo sapiens, UniProt Q08881).
T2 sequence (Q08881 whole entry): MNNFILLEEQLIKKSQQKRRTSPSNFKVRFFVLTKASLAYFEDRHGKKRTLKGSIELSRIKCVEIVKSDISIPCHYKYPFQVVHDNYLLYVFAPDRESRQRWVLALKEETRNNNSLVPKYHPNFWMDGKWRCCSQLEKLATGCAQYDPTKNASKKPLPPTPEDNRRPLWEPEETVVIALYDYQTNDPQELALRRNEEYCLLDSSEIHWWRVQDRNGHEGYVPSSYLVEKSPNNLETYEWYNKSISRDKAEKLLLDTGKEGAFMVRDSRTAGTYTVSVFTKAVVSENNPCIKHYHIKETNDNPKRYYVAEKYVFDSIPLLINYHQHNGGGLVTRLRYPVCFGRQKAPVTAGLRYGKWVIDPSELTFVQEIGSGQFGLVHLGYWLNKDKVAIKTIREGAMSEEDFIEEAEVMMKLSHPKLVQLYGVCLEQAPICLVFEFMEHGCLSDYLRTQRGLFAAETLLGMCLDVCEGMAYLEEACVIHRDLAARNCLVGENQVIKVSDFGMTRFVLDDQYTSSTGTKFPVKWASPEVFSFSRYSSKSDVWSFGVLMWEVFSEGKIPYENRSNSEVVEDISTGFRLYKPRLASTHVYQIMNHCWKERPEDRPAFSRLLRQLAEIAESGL
As to the kind of experiment: Inhibition of recombinant human ITK using Poly(Glu, Tyr) 4:1 as substrate after 1 hr by ELISA. An outline of the steps:
as §1

The target of data set [7] is T3, Receptor-type tyrosine-protein kinase FLT3 (Homo sapiens, UniProt P36888).
T3 sequence (P36888 whole entry): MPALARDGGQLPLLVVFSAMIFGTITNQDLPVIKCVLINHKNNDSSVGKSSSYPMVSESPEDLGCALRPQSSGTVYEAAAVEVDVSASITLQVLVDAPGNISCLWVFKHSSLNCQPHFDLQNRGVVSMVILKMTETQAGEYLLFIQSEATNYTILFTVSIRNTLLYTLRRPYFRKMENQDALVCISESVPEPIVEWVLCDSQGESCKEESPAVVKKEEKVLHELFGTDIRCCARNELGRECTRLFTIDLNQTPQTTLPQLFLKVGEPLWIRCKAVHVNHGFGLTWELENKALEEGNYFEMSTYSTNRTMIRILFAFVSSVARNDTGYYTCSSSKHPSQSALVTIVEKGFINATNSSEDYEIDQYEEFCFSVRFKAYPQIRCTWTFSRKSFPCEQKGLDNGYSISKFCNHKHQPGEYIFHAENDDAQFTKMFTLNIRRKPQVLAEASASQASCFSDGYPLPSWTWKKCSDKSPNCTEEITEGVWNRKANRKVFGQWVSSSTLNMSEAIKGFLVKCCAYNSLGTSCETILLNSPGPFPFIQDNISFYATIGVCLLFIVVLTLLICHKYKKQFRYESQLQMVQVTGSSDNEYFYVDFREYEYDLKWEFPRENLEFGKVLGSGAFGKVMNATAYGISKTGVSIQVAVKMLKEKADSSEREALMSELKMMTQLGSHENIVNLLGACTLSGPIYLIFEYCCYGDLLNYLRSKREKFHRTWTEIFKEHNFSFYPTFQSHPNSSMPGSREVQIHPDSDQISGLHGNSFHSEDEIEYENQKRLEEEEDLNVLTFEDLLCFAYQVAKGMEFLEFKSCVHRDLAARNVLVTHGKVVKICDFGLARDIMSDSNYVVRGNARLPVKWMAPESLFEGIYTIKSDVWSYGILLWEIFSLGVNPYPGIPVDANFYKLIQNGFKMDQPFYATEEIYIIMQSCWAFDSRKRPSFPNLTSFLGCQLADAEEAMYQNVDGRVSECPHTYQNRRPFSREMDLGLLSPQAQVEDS
As to the kind of experiment: Inhibition of recombinant human FLT3 using Poly(Glu, Tyr) 4:1 as substrate after 1 hr by ELISA. An outline of the steps:
as §1

Data set [8] relates to TMD8. The data set can be described thus: Cell cycle arrest in human TMD8 cells assessed as accumulation at G1 phase at 10 nM after 48 hrs by propidium iodide staining-based flow cytometric method (reference value: 51.33%). It counts as functional. For orientation: In flow cytometry, cells or beads pass a laser one at a time.

As to `C=CC(=O)N[C@@H]1Cn2c(c(-c3ccc(Oc4ccccc4)cc3)c3c(N)ncnc32)C1=C`, the highest concentration (Cmax) in data set [1] amounted to 223 ng/mL. In addition, in data set [2], the Drug metabolism result is recorded as “Metabolite_Detected”. Moreover, the IC50 amounted to 5030 nM in data set [3]; 0.6 nM in data set [4]; 1.4 nM in data set [5]; 15.1 nM in data set [6]; 55 nM in data set [7]. Further, the Activity in data set [8] came out at 76.32%.

A word on the Cmax: it is the highest concentration seen after dosing. The IC50 is the midpoint of a concentration-inhibition curve.

These data come from ChEMBL document CHEMBL4184325, “Discovery of 4,7-Diamino-5-(4-phenoxyphenyl)-6-methylene-pyrimido[5,4- b]pyrrolizines as Novel Bruton's Tyrosine Kinase Inhibitors” (J Med Chem, 2018).
